ChEMBL document CHEMBL1165950, “Design and synthesis of new potent anticancer pyrazoles with high FLT3 kinase inhibitory selectivity” (Bioorg Med Chem, 2010)

Legend:
Type in all cases: functional
[1] = test system: OVCAR-8; assay: Cytotoxicity against human OVCAR8 cells assessed as cell growth at 100 nM after 48 hrs by sulforhodamine B assay; settings: OVCAR-8, 48 h, read-out: Activity
[2] = test system: LOX IMVI; assay: Cytotoxicity against human LOXIMVI cells assessed as cell growth at 10 uM; settings: read-out: Activity
Method in brief: (§1)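 NCI-60 screen: cells grown in RPMI 1640 with 5% FBS and 2 mM L-glutamine, plated at 5000–40,000 cells/well according to doubling time, and preincubated 24 h at 37 °C, 5% CO2. The single 10 µM dose (DMSO stock) was added, then incubated 48 h. Cells were TCA-fixed and stained with 0.4% SRB, read at 515 nm, and growth % calculated against time-zero and control plates.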

[3] = test system: M14; assay: Cytotoxicity against human M14 cells assessed as cell growth at 10 uM; settings: read-out: Activity; method in brief: as §1
[4] = test system: OVCAR-8; assay: Cytotoxicity against human OVCAR8 cells assessed as cell growth at 10 uM; settings: read-out: Activity; method in brief: as §1
[5] = test system: MDA-MB-231; assay: Cytotoxicity against human MDA-MB-231 cells assessed as cell growth at 10 uM; settings: read-out: Activity; method in brief: as §1
[6] = test system: MOLT-4; assay: Cytotoxicity against human MOLT4 cells assessed as cell growth at 0.001 uM after 48 hrs by sulforhodamine B assay; settings: MOLT-4, 48 h, read-out: Activity
[7] = test system: KM12; assay: Cytotoxicity against human KM12 cells assessed as cell growth at 0.01 uM after 48 hrs by sulforhodamine B assay; settings: KM12, 48 h, read-out: Activity
[8] = test system: SF-268; assay: Cytotoxicity against human SF268 cells assessed as cell growth at 0.01 uM after 48 hrs by sulforhodamine B assay; settings: SF-268, 48 h, read-out: Activity
[9] = test system: SF-295; assay: Cytotoxicity against human SF295 cells assessed as cell growth at 0.01 uM after 48 hrs by sulforhodamine B assay; settings: SF-295, 48 h, read-out: Activity
[10] = test system: UO-31; assay: Cytotoxicity against human UO31 cells assessed as cell growth at 0.01 uM after 48 hrs by sulforhodamine B assay; settings: UO-31, 48 h, read-out: Activity
[11] = test system: HT-29; assay: Cytotoxicity against human HT-29 cells assessed as cell growth at 0.001 uM after 48 hrs by sulforhodamine B assay; settings: HT-29, 48 h, read-out: Activity
[12] = test system: UACC-257; assay: Cytotoxicity against human UACC257 cells assessed as cell growth at 0.001 uM after 48 hrs by sulforhodamine B assay; settings: UACC-257, 48 h, read-out: Activity
[13] = test system: A498; assay: Cytotoxicity against human A498 cells assessed as cell growth at 0.001 uM after 48 hrs by sulforhodamine B assay; settings: A498, 48 h, read-out: Activity
Method in brief: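 NCI-60 five-dose screen. Cells were grown in RPMI 1640 with 5% FBS and 2 mM L-glutamine, plated at 5000–40,000 cells/well and preincubated for 24 h. Time-zero plates were TCA-fixed. DMSO-solubilized drug was added at five concentrations (10-fold or ½-log serial dilutions) for 48 h at 37 °C, 5% CO2. Cells were TCA-fixed, stained with 0.4% SRB and read at 515 nm. Percent growth used time-zero, control and test absorbances.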

[14] = test system: PC-3; assay: Cytotoxicity against human PC3 cells assessed as cell growth at 0.001 uM after 48 hrs by sulforhodamine B assay; settings: PC-3, 48 h, read-out: Activity
[15] = test system: NCI-H23; assay: Growth inhibition of human NCI-H23 cells after 48 hrs by sulforhodamine B assay; settings: NCI-H23, 48 h; for CC50: read-out: LC50 (the source's name)
Method in brief: (§2)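 NCI 60-cell screen, five-dose mode. Cells grown in RPMI 1640 with 5% FBS and 2 mM L-glutamine and plated at 5000-40,000 cells/well according to doubling time. After 24 h preincubation, a Tz plate was TCA-fixed. Five concentrations (10-fold or 1/2 log dilutions) were applied for 48 h at 37 °C. SRB staining read at 515 nm. IC50 taken from [(Ti-Tz)/(C-Tz)]×100 = 50.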

[16] = test system: SNB-75; assay: Growth inhibition of human SNB75 cells after 48 hrs by sulforhodamine B assay; settings: SNB-75, 48 h; for CC50: read-out: LC50 (the source's name); method in brief: as §2
[17] = test system: OVCAR-5; assay: Growth inhibition of human OVCAR5 cells after 48 hrs by sulforhodamine B assay; settings: OVCAR-5, 48 h; for CC50: read-out: LC50 (the source's name); method in brief: as §2
[18] = test system: OVCAR-8; assay: Growth inhibition of human OVCAR8 cells after 48 hrs by sulforhodamine B assay; settings: OVCAR-8, 48 h; for CC50: read-out: LC50 (the source's name); method in brief: as §2
[19] = test system: CAKI-1; assay: Growth inhibition of human Caki1 cells after 48 hrs by sulforhodamine B assay; settings: CAKI-1, 48 h; for CC50: read-out: LC50 (the source's name)
Method in brief: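 NCI five-dose SRB assay in RPMI 1640 with 5% FBS and 2 mM L-glutamine. Cells were preincubated 24 h, then exposed 48 h at 37 °C to five concentrations (10-fold or half-log serial dilutions from DMSO stocks). TCA fixation, SRB staining, and absorbance at 515 nm followed. IC50 was taken where [(Ti−Tz)/(C−Tz)]×100 = 50, with Tz as time-zero cell density.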

[20] = test system: MDA-MB-231; assay: Growth inhibition of human MDA-MB-231 cells after 48 hrs by sulforhodamine B assay; settings: MDA-MB-231, 48 h; method in brief: as §2
[21] = test system: HL-60(TB); assay: Cytotoxicity against human HL-60(TB) cells assessed as cell growth at 10 uM; settings: read-out: Activity
Method in brief: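 NCI 60-cell panel screen at a single concentration of 10 µM. Cells are grown in RPMI 1640 with 5% FBS and 2 mM L-glutamine and read by SRB protein staining at 515 nm. Percent growth is measured relative to time-zero and untreated controls; inhibition % is 100 minus growth %.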

[22] = test system: HOP-62; assay: Cytotoxicity against human HOP62 cells assessed as cell growth at 10 uM; settings: read-out: Activity
Method in brief: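 Single-dose NCI-60 screen at 10 µM. Cells were grown in RPMI 1640 with 5% FBS and 2 mM L-glutamine, then treated for 48 h at 37 °C. Protein was measured by SRB staining with absorbance at 515 nm. Percentage growth was recorded, and inhibition percentage was calculated as 100 minus growth percentage.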

[23] = test system: OVCAR-4; assay: Cytotoxicity against human OVCAR4 cells assessed as cell growth at 1 uM after 48 hrs by sulforhodamine B assay; settings: OVCAR-4, 48 h, read-out: Activity
[24] = test system: NCI-H226; assay: Cytotoxicity against human NCI-H226 cells assessed as cell growth at 10 uM; settings: read-out: Activity; method in brief: as §1
[25] = test system: EKVX; assay: Cytotoxicity against human EKVX cells assessed as cell growth at 10 uM after 48 hrs by sulforhodamine B assay; settings: read-out: Activity
[26] = test system: SF-539; assay: Cytotoxicity against human SF539 cells assessed as cell growth at 10 uM after 48 hrs by sulforhodamine B assay; settings: SF-539, 48 h, read-out: Activity
[27] = test system: SNB-75; assay: Cytotoxicity against human SNB75 cells assessed as cell growth at 10 uM after 48 hrs by sulforhodamine B assay; settings: SNB-75, 48 h, read-out: Activity

Row | Compound | growth at 0.1 µM [1] [%] | growth at 10 µM [2] [%] | growth at 10 µM [3] [%] | growth at 10 µM [4] [%] | growth at 10 µM [5] [%] | growth at 0.001 µM [6] [%] | growth at 0.01 µM [7] [%] | growth at 0.01 µM [8] [%] | growth at 0.01 µM [9] [%] | growth at 0.01 µM [10] [%] | growth at 0.001 µM [11] [%] | growth at 0.001 µM [12] [%] | growth at 0.001 µM [13] [%] | growth at 0.001 µM [14] [%] | GI50 [15] [µM] | TGI [15] [µM] | CC50 [15] [µM] | GI50 [16] [µM] | CC50 [16] [µM] | GI50 [17] [µM] | further results
1 | COc1cc(C)cc(-c2c(-c3ccnc(-c4ccc(N(C)C)cc4)c3)cnn2CC#N)c1 | 11 | 4.55 | -17.5 | 25.4 | 18.7 | 96 | 20 | 29 | 56 | 63 | 94 | 89 | 94 | 101 | 0.276 | > 100 | > 100 | 0.0694 | > 100 | > 100 | TGI [16]: > 100 µM; TGI [17]: > 100 µM; CC50 [17]: > 100 µM; GI50 [18]: 0.236 µM; TGI [18]: > 100 µM; CC50 [18]: > 100 µM; GI50 [19]: 0.0369 µM; TGI [19]: 0.0893 µM; CC50 [19]: > 100 µM; GI50 [20]: 0.256 µM; LC50 [20]: > 100 µM; growth at 10 µM [21]: -5.87%; growth at 10 µM [22]: 14.9%; growth at 1 µM [23]: 31%; growth at 10 µM [24]: 39.8%; growth at 10 µM [25]: 2%; growth at 10 µM [26]: 2%; growth at 10 µM [27]: 11%
2 | COc1cc(C)cc(-c2c(-c3ccnc(-c4ccc(C(C)=O)cc4)c3)cnn2CC#N)c1 | 85 | 58.8 | 50.5 | 80.1 | 63.8 | 102 | 97 | 96 | 98 | 87 | 110 | 95 | 74 | 101 | 3.9 | > 100 | > 100 | 2.08 | > 100 | > 100 | TGI [17]: > 100 µM; CC50 [17]: > 100 µM; GI50 [18]: 2.86 µM; TGI [18]: > 100 µM; CC50 [18]: > 100 µM; GI50 [19]: 4.24 µM; TGI [19]: > 100 µM; CC50 [19]: > 100 µM; GI50 [20]: 3.63 µM; LC50 [20]: > 100 µM; TGI [20]: > 100 µM; growth at 10 µM [21]: 57%; growth at 10 µM [22]: 78.1%; growth at 1 µM [23]: 27%; growth at 10 µM [24]: 83.7%; growth at 10 µM [25]: 46%; growth at 10 µM [26]: -34%; growth at 10 µM [27]: 1%
3 | Cc1cc(O)cc(-c2nn(CC#N)cc2-c2ccnc(-c3ccc(N(C)C)cc3)c2)c1 | 89 | 33.7 | 6.66 | 45 | 40.8 | 100 | 76 | 90 | 89 | 84 | 101 | 96 | 101 | 105 | 4.48 | 24.8 | > 100 | 1.86 | > 100 | 1.49 | TGI [16]: 5.94 µM; TGI [17]: 60.4 µM; CC50 [17]: > 100 µM; GI50 [18]: 4.2 µM; TGI [18]: 69.4 µM; CC50 [18]: > 100 µM; GI50 [19]: 2.89 µM; TGI [19]: 16.4 µM; CC50 [19]: > 100 µM; GI50 [20]: 2.94 µM; LC50 [20]: > 100 µM; TGI [20]: 22.6 µM; growth at 10 µM [21]: 7.44%; growth at 10 µM [22]: 36.5%; growth at 1 µM [23]: 27%; growth at 10 µM [24]: 35.8%; growth at 10 µM [25]: -1%; growth at 10 µM [26]: -71%; growth at 10 µM [27]: -26%
